Shown is part of a subset that was picked to be rich in hits.
HCT116 bCat-KO: beta-catenin-lacking colon tumor cell growth suppression. HCT116 beta-catenin knockout viability, CellTiter-Glo, 60 h; hits give low values. AID 818. viability, % at 10 µM. hit rate 1.5% among 140,000;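 active = viability at or under a set limit, the compound median less 4 SD, cut at about 6% in these data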
H69AR inhibit: blocks growth of human H69AR lung tumor cells; H69AR lung tumor viability, ATP luminescence, 72 h; hits give low values; viability, % at 10 µM; hit rate 6% among 85,000;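 active = viability at or below 40%; inactive = viability above 40%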;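 also: multidrug resistant small cell line overexpressing MRP-1 efflux transporter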
PTEN del growth: growth suppressors of cells with PTEN tumor suppressor deletion. HCT116 PTEN-null viability, CellTiter-Glo, 60 h; hits give low values. viability, % at 10 µM. hit rate 1.2% among 140,000. AID 827;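 active = viability at or below a set limit, 4 SD under the median of all tested compounds, cut at about 3.7% in these data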;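 also: PTEN knockout HCT116 line with beta catenin targeted HCT116 as companion control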
HUVEC prolif 384: blocks proliferation of human endothelial cells | HUVEC proliferation, CellTiter-Glo luminescence, 72 h; hits give low values | viability, % at 10 µM (by protocol) | hit rate 1.1% among 86,000;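 active = viability at or below 30%; inactive = viability above 30%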
Lung fibro prol: blocks proliferation of human lung fibroblasts | LL 47 human lung fibroblast viability, ATP luminescence; hits give low values | viability, % at 10 µM | hit rate 1.1% among 85,000 | AID 719;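 active = viability at or below 50% in the single dose screen; inactive = viability above 50%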;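 also: compound exposure lasted 72 h before the ATP readout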
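Material: human lung fibroblast line LL 47, low passage; Evaluation: viability percentage against median untreated-cell control; Buffer or medium: 15% FBS in IMEM; Incubation: 72 h compound exposure at 37 °C after overnight plating; Dosing: 0.1% DMSO in all compound wells; Measured by: CellTiter-Glo luminescence.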
Hits are given with their value.

Results for COc1ccc(CCN(C(=S)Nc2ccccc2)C2CC(=O)N(c3ccccc3)C2=O)cc1 (centres undefined) ?
HCT116 bCat-KO: inactive; PTEN del growth: inactive

What do the screens show for `O=C(NCc1ccco1)c1cc2cc3ccc(Cl)cc3nc2o1`?
HCT116 bCat-KO: inactive; H69AR inhibit: 9.5; PTEN del growth: inactive; HUVEC prolif 384: inactive; Lung fibro prol: inactive

How did CCCCN(Cc1ccccc1)C(=O)C1CCN(S(=O)(=O)c2c(C)noc2C)CC1 do in these assays?
HCT116 bCat-KO: inactive; H69AR inhibit: inactive; PTEN del growth: inactive; HUVEC prolif 384: inactive; Lung fibro prol: inactive

What do the screens show for `O=C(c1ccccc1)c1ccc(OCC(O)CN2CCOCC2)cc1` (centres undefined)?
H69AR inhibit: inactive; HUVEC prolif 384: inactive; Lung fibro prol: inactive

What do the screens show for `CCOC(=O)c1c(NC(C)=O)sc2c(OC)c(Br)ccc12`?
HCT116 bCat-KO: inactive; H69AR inhibit: 37.5; PTEN del growth: inactive; HUVEC prolif 384: inactive; Lung fibro prol: inactive

Results for COCCN1CSC(=S)N(Cc2ccco2)C1 ?
HCT116 bCat-KO: inactive; H69AR inhibit: 0.8; PTEN del growth: inactive; HUVEC prolif 384: inactive; Lung fibro prol: inactive

What do the screens show for `O=C(c1ccc(Cl)c(S(=O)(=O)NCc2ccccc2)c1)N1CCN(c2ccccn2)CC1`?
HCT116 bCat-KO: inactive; H69AR inhibit: 20.6; HUVEC prolif 384: inactive; Lung fibro prol: inactive

What do the screens show for `O=C(NCCCn1ccnc1)c1cc2nc(-c3ccc(Br)cc3)cc(C(F)(F)F)n2n1`?
HCT116 bCat-KO: inactive; H69AR inhibit: 4.2; PTEN del growth: inactive; HUVEC prolif 384: inactive; Lung fibro prol: inactive

Results for CC(C)c1ccc(O)c(NC(=O)c2ncn[nH]2)c1 ?
HCT116 bCat-KO: inactive; H69AR inhibit: inactive; PTEN del growth: inactive; HUVEC prolif 384: inactive; Lung fibro prol: inactive

How did Cc1nc2c(c(C)c1C#N)C(=O)c1ccccc1-2 do in these assays?
HCT116 bCat-KO: inactive; PTEN del growth: inactive

What do the screens show for `O=C(c1c(F)c(F)c(F)c(F)c1F)N(Cc1ccccc1)Cc1ccccc1`?
HCT116 bCat-KO: inactive; H69AR inhibit: 36.3; PTEN del growth: inactive; HUVEC prolif 384: inactive; Lung fibro prol: inactive

How did NC1=NC(=Nc2cccc(Cl)c2)c2ccccc21 do in these assays?
HCT116 bCat-KO: inactive; PTEN del growth: inactive

How did O=C1CCCC(=O)N1c1ccc(Oc2ccc(Cl)cc2)cc1 do in these assays?
HCT116 bCat-KO: inactive; PTEN del growth: inactive

How did CC(C)NCC(O)Cn1c2c(c3ccccc31)CCc1c-2cnn1-c1ccccc1 (centres undefined) do in these assays?
HCT116 bCat-KO: 1.5; PTEN del growth: 2.0

What do the screens show for `COc1cc(/C=C2\CC/C(=C\c3cc(OC)c(O)c(OC)c3)C2=O)cc(OC)c1O`?
HCT116 bCat-KO: 2.1; PTEN del growth: 2.5

How did COc1ccc(C2=NOC(C(=O)NCc3ccc(F)cc3)C2)cc1OC (centres undefined) do in these assays?
HCT116 bCat-KO: inactive; H69AR inhibit: 28; PTEN del growth: inactive; HUVEC prolif 384: inactive; Lung fibro prol: 46

Results for CCOC(=O)C1C(=O)C=C(/C=C/c2ccc(N(C)C)cc2)CC1c1ccccc1 (centres undefined) ?
HCT116 bCat-KO: inactive; PTEN del growth: inactive

What do the screens show for `Cc1ccc(C2=NN(C(=O)CCl)C(c3cccs3)C2)o1` (centres undefined)?
HCT116 bCat-KO: 3.6; PTEN del growth: 2.1

How did CCOC(=O)c1c(C)n(C)c2ccc(OC(=O)c3ccc(N4C(=O)CCC4=O)cc3)cc12 do in these assays?
HCT116 bCat-KO: inactive; PTEN del growth: inactive

Results for COc1ccc2c(c1)OC1(C)CC2C(C(=O)c2ccccc2OC)C(=O)N1 (centres undefined) ?
HCT116 bCat-KO: inactive; H69AR inhibit: 32.6; PTEN del growth: inactive; HUVEC prolif 384: inactive; Lung fibro prol: inactive

Results for COC(=O)COc1ccc(S(=O)(=O)Nc2ccc3c(c2)OCCO3)cc1Cl ?
HCT116 bCat-KO: inactive; H69AR inhibit: inactive; PTEN del growth: inactive; HUVEC prolif 384: 28; Lung fibro prol: 24

Results for CC(=O)Nc1ccc(S(=O)(=O)NC2=C(N3CCN(c4ccc(F)cc4)CC3)C(=O)c3ccccc3C2=O)cc1 ?
HCT116 bCat-KO: 2.0; H69AR inhibit: inactive; PTEN del growth: 2.1; HUVEC prolif 384: 4.8; Lung fibro prol: inactive

What do the screens show for `O=C(/C=C/c1ccncc1)c1ccc(NC(=O)c2ccccc2F)cc1`?
HCT116 bCat-KO: 1.2; PTEN del growth: 2.0
